Measurements taken from paper PMC11617404 (iScience, 2024).

Experiments:
HYlight [1] = biological target: T1, HYlight (Bacillus subtilis, UniProt O32253); conditions: cited from earlier work
HYlight [2] = biological target: T1, HYlight; assay: Titration of purified recombinant HYlight, excitation ratio F500/F400; type: binding; conditions: for maximum fluorescence ratio: purified HYlight, titration from low μM to mM range, Figure 5C; for average fluorescence ratio: 1 μM FBP, Figure 6D; for maximum ratiometric value (fluorescence ratio): Figure 6A; for fluorescence ratio (maximum): Figure 7A
Summary of the method: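 Purified sensor (200 nM) was scanned at excitation 350–520 nm, emission 560 nm, 25°C, with ratio F500/F400. For ionic strength, protein in TBS (0 mM NaCl, 50 mM Tris-HCl pH 7.6) was titrated with FBP and NaCl 0–150 mM. The buffer series compared 25 mM MES/CHES/HEPES, PBS and Britton-Robinson pH 8, pH-adjusted with NaOH; n = 3.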

HYlight [3] = biological target: T1, HYlight; assay: Dihydroxyacetone phosphate competition assay on purified HYlight; type: binding; conditions: purified HYlight in the presence of 100 μM FBP, Figure 5D
Summary of the method: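 Protein was IPTG-induced (0.5 mM, overnight, 30°C), purified by Ni2+ affinity and size exclusion, and used at 200 nM. DHAP was titrated with or without 100 μM FBP, and with or without cytosolic ionic strength (140 mM K+, 12 mM Na+) plus a metabolic mix. Excitation was scanned 350–520 nm with emission at 560 nm, 25°C. Ratio R = F500/F400, ΔR/R0 = (Rt−Rt=0)/Rt=0; n = 3.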

HYlight [4] = biological target: T1, HYlight; assay: Metal binding assay on purified HYlight; conditions: 150 mM NaCl or KCl, 0.1 mM EDTA
HYlight [5] = biological target: T1, HYlight; assay: Phosphate titration assay on purified HYlight; type: binding
Summary of the method: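 Purified sensor (200 nM) or null variant was tested in SEC buffer pH 8 with TBS or PBS. Separately, 200 mM Sorensen's phosphate pH 8 was titrated from the nM to mM range into sensor in 50 mM Tris pH 8, with or without 100 μM FBP, keeping conductivity constant. Excitation was scanned 350–520 nm, emission 560 nm, 25°C; read-out was the F500/F400 ratio change; n = 3.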

aldolase = conditions: cited from earlier work
[6] = system: primary mouse hepatocytes; assay: Hypoxia induction assay; type: cell-based; conditions: 1 mM overnight, 1 h starvation
Summary of the method: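 Transfected primary mouse hepatocytes received 1 mM DMOG 24 h before and during the assay, with DMSO as blank. After 1 h glucose starvation they were given 20 mM glucose (35 min), a further 20 mM glucose (10 min), then 100 mM 2-DG (10 min), with the 488/405 nm ratio recorded.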

HepG2 cells [7] = assay: Hypoxia induction assay; type: cell-based, human; conditions: 1 mM overnight, 1 h starvation
Summary of the method: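 Transfected HepG2 cells received 1 mM DMOG 24 h before the assay, kept throughout, with DMSO as blank. After 1 h glucose starvation, cells were imaged for 30 min after 10 mM glucose, following the 488/405 nm ratio. n ≥ 5, 50 cells per replicate.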

PFK-1 = PFK-1 toward FBP; ref BRENDA:EC2.7.1.11; Zheng and Kemp[47]; cited from earlier work
FBPase-1 = FBPase-1 for FBP, gluconeogenic conditions; cited from earlier work
[8] = FBP quantification with HYlight in primary mouse hepatocytes; type: cell-based
Summary of the method: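 Hepatocytes were transfected with HYlight plasmid 2 h after seeding; medium was replaced 12 h later. Cells were glucose-starved 1 h in glucose-free Seahorse XF DMEM (pH 7.4, 2 mM glutamine), then given 10 mM glucose. Confocal 488/405 ratios were normalized to post-2-DG values and read against an in vitro FBP curve (ΔR/R10) mimicking ionic strength and metabolic competition. n = 3, ≥50 cells each.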

HepG2 cells [9] = assay: FBP added to the media of non-permeabilized HepG2 cells expressing HYlight; type: cell-based, human; conditions: intact HepG2 cells, increasing FBP in the media, no saponin
[10] = system: primary mouse hepatocytes; assay: Glucose titration, HYlight confocal imaging in primary mouse hepatocytes; type: cell-based; conditions: 1 h glucose starvation, glucose 0–40 mM added every 10 min
Summary of the method: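 Hepatocytes were isolated by two-step collagenase perfusion via the vena cava and cultured in William's medium with 10% FBS and 10 mM HEPES. They were transfected 2 h after seeding, with medium changed at 12 h. After 1 h starvation in glucose-free XF DMEM pH 7.4, cells were imaged 10 min, given glucose in steps every 10 min to 40 mM, then 100 mM 2-DG. The 488/405 nm ratio was recorded; n = 3, ≥50 cells each.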

HepG2 cells [11] = assay: ECAR and OCR during glycolytic stress test; type: cell-based, human; conditions: 1 h glucose starvation, 10 mM glucose, 10 μM oligomycin, 100 mM 2-DG
Summary of the method: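 HepG2 cells in Seahorse plates were transfected the next day with the sensor or its null variant. At 24 h they were glucose-starved for 1 h in XF DMEM (pH 7.4, 2 mM glutamine, no glucose, no phenol red) in a CO2-depleted incubator, and the medium was renewed. Additions: 10 mM glucose, 10 μM oligomycin, then 100 mM 2-DG in two 50 mM steps. OCR (pmol O2/min) was normalized to cell number by BCA protein assay; n = 3.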

HLE cells = assay: Glycolytic stress test, HYlight confocal imaging in HLE cells; type: cell-based, human; conditions: after the addition of 10 mM glucose
Summary of the method: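 Transfected HLE cells were glucose-starved for 1 h in XF DMEM pH 7.4 (2 mM glutamine, no glucose) and imaged 10 min. They then received 10 mM glucose for 30 min, 2.5 μM oligomycin for 30 min and 50 mM 2-DG for 30 min. The 488/405 nm ratio was followed over time and min-max normalized.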

[12] = system: HepG2, HLE, and Huh6 cells; assay: Glucose titration, HYlight confocal imaging in hepatoma cell lines; type: cell-based, human
Summary of the method: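 Hepatoma lines expressing codon-optimized cytosolic sensor (Lipofectamine, medium changed at 24 h) were glucose-starved for 1 h in XF DMEM pH 7.4 without glucose. They were imaged 10 min, then given increasing glucose every 10 min up to 40 mM, then 50 mM 2-DG. The 488/405 nm confocal ratio was min-max normalized, and the Hill coefficient was taken from ratio versus glucose; n = 3, ≥50 cells each.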

HepG2 cells [13] = assay: Gluconeogenesis induction with FBP1 or PFK inhibition, HYlight imaging; type: cell-based, human
Summary of the method: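 HepG2 cells were kept in DMEM Glutamax with 25 mM lactate and 0.65 mM pyruvate. After transfection, 50 μM dexamethasone and 100 nM glucagon were added; normal medium served as comparison. The PFK inhibitor (20 μM) was given 24 h before the assay, and the FBP1 inhibitor (20 μM) acutely. After 1 h glucose starvation, cells were imaged with dexamethasone and glucagon (60 min each), FBP1 inhibitor (30 min), then 15 mM glucose (25 min). Read-out was 488/405 nm ratio; n ≥ 3, 50 cells each.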

HYlight [14] = biological target: T1, HYlight; assay: Titration of purified HYlight with oligomycin or 2-DG; type: binding; conditions: increasing concentrations, Figure S1E

T1 sequence (O32253 96-340, other chains not shown): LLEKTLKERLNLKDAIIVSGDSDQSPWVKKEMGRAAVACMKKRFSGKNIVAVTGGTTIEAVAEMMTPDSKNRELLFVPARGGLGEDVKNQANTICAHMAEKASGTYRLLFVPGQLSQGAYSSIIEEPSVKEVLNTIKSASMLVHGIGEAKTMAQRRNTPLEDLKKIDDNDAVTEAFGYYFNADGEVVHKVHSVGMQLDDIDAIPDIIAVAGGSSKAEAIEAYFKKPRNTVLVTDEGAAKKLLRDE

O=P(O)(O)OC[C@H]1O[C@@](CO)(OP(=O)(O)O)[C@@H](O)[C@@H]1O [fructose 2,6-bisphosphate]
binding to HYlight (HYlight [1]): can also bind

O=C(CO)COP(=O)(O)O [DHAP, dihydroxyacetone phosphate]
maximum fluorescence ratio (HYlight [2]): 0.75 | DHAP concentration at which significant competition was observed (HYlight [3]): above 2.5 mM

O=C(O)CN(CCN(CC(=O)O)CC(=O)O)CC(=O)O [EDTA, ethylenediaminetetraacetic acid]
effect on response and apparent KD value of HYlight for FBP (HYlight [4]): did not alter the response or the apparent KD value

phosphate
effect of phosphate titration on 500/400 fluorescence ratio (HYlight [5]; in the absence of FBP): increase in the 500/400 fluorescence ratio | effect of phosphate titration on fluorescence response (HYlight [5]; in the presence of 100 μM FBP): decrease in fluorescence response

O=CC(O)COP(=O)(O)O (stereo not shown) [glyceraldehyde 3-phosphate]
turnover rate (aldolase; aldolase toward glyceraldehyde 3-phosphate, ref BRENDA:EC4.1.2.13, Plater et al.[48]): 8.2 s⁻¹

COC(=O)CNC(=O)C(=O)OC [DMOG, dimethyloxalylglycine]
basal fluorescence (HYlight ratio) [6]: significant increase in basal fluorescence | response to glucose (HYlight ratio) [6]: diminished or absent response to glucose | basal fluorescence (HYlight ratio) (HepG2 cells [7]): significant increase in basal fluorescence | response to glucose (HYlight ratio) (HepG2 cells [7]): diminished or absent response to glucose

O=C(COP(=O)(O)O)[C@@H](O)[C@H](O)[C@H](O)COP(=O)(O)O [FBP, fructose 1,6-bisphosphate]
average fluorescence ratio (HYlight [2]; TBS with 0 mM NaCl): 1.87 | average fluorescence ratio (HYlight [2]; TBS with 150 mM NaCl): 0.94 | maximum ratiometric value (fluorescence ratio) (HYlight [2]; Britton-Robinson phosphate buffer): 1 | fluorescence ratio (maximum) (HYlight [2]; CIS (140 mM KCl and 12 mM NaCl)): 3.5 | fluorescence ratio (maximum) (HYlight [2]; CIS + metabolic mix solution): 3.5 | maximum ratiometric value (fluorescence ratio) (HYlight [2]; MES-CHES-HEPES buffer): ~3 | maximum ratiometric value (fluorescence ratio) (HYlight [2]; PBS): 2 | maximum fluorescence ratio (HYlight [2]): 2 | fluorescence ratio (maximum) (HYlight [2]; working buffer, 125 mM NaCl): 2 | specificity constant (aldolase; aldolase for FBP): 4.7 mM⁻^1s⁻^1 | turnover rate (PFK-1): 111 s⁻¹ | specificity constant (FBPase-1): 23 mM⁻^1s⁻^1 | FBP concentration in primary mouse hepatocytes (HYlight) ([8]; after 10 mM glucose): 21 µM | FBP concentration in primary mouse hepatocytes (HYlight) ([8]; before glucose addition): 15 µM | entry of FBP from the media into cells (HYlight ratio unchanged) (HepG2 cells [9]): could not cross the membrane

OC[C@H]1OC(O)[C@H](O)[C@@H](O)[C@@H]1O (stereo partly shown) [glucose]
glucose concentration after which HYlight changes were detected [10]: 20 mM | change of oxygen consumption rate (OCR) (HepG2 cells [11]): decrease in oxygen consumption | time to maximum HYlight response (HLE cells): 30 min | glucose concentration needed for HYlight changes ([12]; 1 h glucose starvation, glucose 0–40 mM added every 10 min): 5 mM | hill coefficient of HYlight ratio against glucose concentration ([12]; HLE, HepG2, Huh6 cell lines and primary mouse hepatocytes, Figure 1C): approximately 1

O=C(/C=C/c1cccnc1)c1ccncc1 [3PO, (2E)-3-(3-Pyridinyl)-1-(4-pyridinyl)-2-propen-1-one]
decrease in FBP levels after glucose addition (HepG2 cells [13]; 20 μM, 24 h treatment, gluconeogenic media): not observed | FBP levels (HYlight ratio) after glucose addition (HepG2 cells [13]; 20 μM, 24 h treatment, normal media): significant decrease in the FBP levels

[K+] [K^+]
effect on response and apparent KD value of HYlight for FBP (HYlight [4]): did not alter the response or the apparent KD value

[Na+] [Na^+]
effect on response and apparent KD value of HYlight for FBP (HYlight [4]): did not alter the response or the apparent KD value

O=CC[C@@H](O)[C@H](O)[C@H](O)CO [2-DG, 2-deoxy-D-glucose]
change of oxygen consumption rate (OCR) (HepG2 cells [11]): increase in the OCR | direct effect on ratiometric response of purified HYlight (HYlight [14]): do not directly interact with HYlight

CC[C@H]1/C=C/C=C/C[C@@H](C)[C@H](O)[C@@](C)(O)C(=O)[C@@H](C)[C@H](O)[C@@H](C)C(=O)[C@@H](C)[C@H](O)[C@@H](C)/C=C/C(=O)O[C@@H]2[C@H](C)[C@H](CC1)O[C@]1(CC[C@H](C)[C@H](C[C@@H](C)O)O1)[C@H]2C [oligomycin, Oligomycin A]
change of oxygen consumption rate (OCR) (HepG2 cells [11]): decrease in oxygen consumption | direct effect on ratiometric response of purified HYlight (HYlight [14]): do not directly interact with HYlight

O=S(=O)(Nc1nc2cc(Cl)ccc2o1)c1cc(Cl)ccc1Cl [5-chloro-2-(N-(2,5-dichlorobenzenesulfonamide))-benzoxazole]
FBP level (HYlight ratio) after glucose addition (HepG2 cells [13]; 20 μM inhibitor, gluconeogenic medium, 15 mM glucose): increase of FBP to levels comparable to those seen with standard media
